Reference: ChEMBL document CHEMBL1142626, “Insecticidal and mutagenic evaluation of two annonaceous acetogenins” (J Nat Prod, 2000)

Key:
[1] = test system: Myzus persicae; experiment: Antifeedant effect against Myzus persicae assessed as inhibition index at 100 ug/cm2 relative to control; type: functional; parameters: scale not given: the % may be the effect or the level left
In short: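 Choice settling test on apterous adult M. persicae: 20 boxes of 10 aphids per treatment. Settling inhibition %SI = [1 − (%aphids on treated/%aphids on control surface)] × 100.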

[2] = test system: Leptinotarsa decemlineata; experiment: Antifeedant effect against Leptinotarsa decemlineata assessed as feeding reduction at 10 ug/cm2; type: functional, organism-based
In short: (§1)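 Choice test on leaf disks using adult L. decemlineata or newly emerged fifth-instar S. littoralis larvae. Five to 10 plates per treatment, three insects each. Uneaten leaf-disk area was measured by scanner. %FR = [1 − (treatment/control consumption)] × 100 per arena. Where FR exceeded 50%, EC50 was taken from linear regression of %FR on log dose.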

[3] = test system: Spodoptera littoralis; experiment: Antifeedant effect against Spodoptera littoralis L6 larvae assessed as relative consumption rate at 10 ug, po after 72 hrs; type: functional
In short: (§2)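 Preweighed, newly emerged S. littoralis L6 larvae (20 per experiment) were orally cannulated with 10 µg in 2 µL DMSO; controls got solvent alone. Relative consumption and growth rates were calculated at 72 h on a dry-weight basis. Log-transformed weights were analysed by ANOVA with LSD tests.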

[4] = test system: Spodoptera littoralis; experiment: Antifeedant effect against Spodoptera littoralis L6 larvae assessed as relative growth rate at 10 ug, po after 72 hrs; type: functional; in short: as §2
[5] = test system: Leptinotarsa decemlineata; experiment: Insecticidal activity against Leptinotarsa decemlineata assessed as mortality at 5 ug by hemolymph injection after 72 hrs; type: functional
In short: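 Adult L. decemlineata (20 beetles) were injected with 5 µg in DMSO through the metepimeron suture of the thorax. Beetles were kept on potato leaves. Symptoms and mortality were recorded up to 3 days, analysed by contingency tables and Abbott-corrected.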

[6] = test system: Myzus persicae; experiment: Insecticidal activity against Myzus persicae assessed as increase in mortality at 100 ug/cm2 observed daily for 4 days; type: functional, organism-based
In short: (§3)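 No-choice test: 20 boxes, each with five same-age apterous adult M. persicae (100 insects). Nymphs produced in the first 48 h were separated from adults and kept in similarly treated boxes. Both were observed daily for 4 days for mortality. Analysed by contingency tables and LSD test.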

[7] = test system: Myzus persicae; experiment: Insecticidal activity against Myzus persicae assessed as offspring production at 100 ug/cm2 observed daily for 4 days; type: functional, organism-based; in short: as §3
[8] = test system: Myzus persicae; experiment: Insecticidal activity against Myzus persicae assessed as offspring production at 50 ug/cm2 observed daily for 4 days; type: functional, organism-based; in short: as §3
[9] = test system: Spodoptera littoralis; experiment: Antifeedant effect against Spodoptera littoralis assessed as feeding reduction at 100 ug/cm2 relative to control; type: functional; parameters: scale not given: the % may be the effect or the level left; in short: as §1

Q: Which results are given for `C=C(C)[C@H]1Cc2c(ccc3c2O[C@@H]2COc4cc(OC)c(OC)cc4[C@@H]2C3=O)O1` [ROTENONE]?
A: Activity [1]: <40%; Activity [2]: Toxic; Activity [3]: 20.88 mg; Activity [4]: 3.47 mg; Activity [5]: 100%; Activity [6]: Non-toxic; Activity [7]: Toxic; Activity [8]: Toxic; Activity [9]: >40%
